Screening results (PubChem)
Jurkat tox 60K: reduces viability or proliferation of Jurkat cells. Jurkat E6.1 viability, ATP luminescence, 48 h. inhibition, % at 4 µM. hit rate 1.2% among 56,000;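 active means inhibition above the mean inhibition of all tested compounds plus 3 SD, cut at about 28% in these data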
PTK2B oligo ant: blocks oligomerization of human Pyk2 in cells; hit rate 0.83% among 99,000; Q293 cells, Pyk2 FERM NanoBiT luminescence; active compounds read low; z-score (the deposit names both 25 µM and 10 µM); Q14289;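 active means Z-score of -3 or lower, scaled per plate to the spread of control and sample wells; inactive means z-score above -3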;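 further: negative z-score means lost luminescence so less FERM oligomerization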
Target sequence (Q14289 whole entry, looked up): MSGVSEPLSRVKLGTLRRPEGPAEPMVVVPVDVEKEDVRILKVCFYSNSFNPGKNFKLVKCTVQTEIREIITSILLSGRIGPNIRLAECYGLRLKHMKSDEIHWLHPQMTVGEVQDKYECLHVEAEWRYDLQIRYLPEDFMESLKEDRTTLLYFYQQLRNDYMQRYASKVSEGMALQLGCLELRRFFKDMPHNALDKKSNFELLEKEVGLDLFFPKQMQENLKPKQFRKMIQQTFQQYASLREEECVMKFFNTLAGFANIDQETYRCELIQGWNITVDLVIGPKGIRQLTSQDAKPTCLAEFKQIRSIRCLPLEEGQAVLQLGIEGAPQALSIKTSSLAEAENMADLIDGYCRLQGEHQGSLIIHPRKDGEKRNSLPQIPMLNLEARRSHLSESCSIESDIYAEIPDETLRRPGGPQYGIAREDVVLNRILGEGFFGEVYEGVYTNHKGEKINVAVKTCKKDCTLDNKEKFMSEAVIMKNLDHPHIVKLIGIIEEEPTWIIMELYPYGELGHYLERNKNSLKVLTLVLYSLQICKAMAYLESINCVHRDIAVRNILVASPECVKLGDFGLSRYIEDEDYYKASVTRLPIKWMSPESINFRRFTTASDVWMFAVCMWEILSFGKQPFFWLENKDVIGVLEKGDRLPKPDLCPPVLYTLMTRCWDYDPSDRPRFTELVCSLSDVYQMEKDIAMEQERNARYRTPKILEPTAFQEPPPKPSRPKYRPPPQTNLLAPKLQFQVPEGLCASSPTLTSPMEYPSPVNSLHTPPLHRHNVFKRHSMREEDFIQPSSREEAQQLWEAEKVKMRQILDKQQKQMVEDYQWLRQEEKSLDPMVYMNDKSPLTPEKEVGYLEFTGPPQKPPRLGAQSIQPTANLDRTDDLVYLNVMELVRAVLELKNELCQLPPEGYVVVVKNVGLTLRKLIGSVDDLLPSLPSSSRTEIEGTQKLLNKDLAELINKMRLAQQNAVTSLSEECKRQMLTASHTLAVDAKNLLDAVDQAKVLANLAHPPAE
Lung fibro prol: blocks proliferation of human lung fibroblasts | hit rate 1.1% among 85,000 | viability, % at 10 µM | LL 47 human lung fibroblast viability, ATP luminescence; active compounds read low;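 active means viability at or below 50% in the single dose screen; inactive means viability above 50%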;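 further: compound exposure lasted 72 h before the ATP readout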
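Material: human LL 47 lung fibroblast cells; quantity: 1,150 cells/well; medium: IMEM plus 15% FBS; doses: 0.1% DMSO in all compound wells; timing: overnight attachment after seeding, then 72 h compound exposure at 37 °C; detection: CellTiter-Glo luminescence; measure: % viability of median cell-only signal; controls: cell-only wells, no compound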
H69AR inhibit: blocks growth of human H69AR lung tumor cells. viability, % at 10 µM. AID 598. hit rate 6% among 85,000. H69AR lung tumor viability, ATP luminescence, 72 h; active compounds read low;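 active means viability at or below 40%; inactive means viability above 40%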;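 further: multidrug resistant small cell line overexpressing MRP-1 efflux transporter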
MT1-MMP txn act: activates MT1-MMP transcription. HT1080 MT1-MMP promoter luciferase reporter, luminescence, overnight; active compounds read high. hit rate 0.16% among 86,000. activation factor at 10 µM;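 active means activation factor of at least 2 for MT1-MMP transcription at 10 µM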
HUVEC inhibit: human endothelial cell proliferation inhibition. HUVEC proliferation, CellTiter-Glo luminescence, 72 h; active compounds read low. viability, % at 10 µM (by protocol). hit rate 1.1% among 86,000. AID 648;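 active means viability at or below 30%; inactive means viability above 30%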
Hits are given with their value. A selection: hits, their analogues and other compounds. The true share with any hit is near 5.9%.

How did CN(C)S(=O)(=O)N(CC(=O)N(Cc1ccccc1)Cc1ccccc1)c1ccccc1 do in these assays?
PTK2B oligo ant: inactive; Lung fibro prol: inactive; H69AR inhibit: inactive; MT1-MMP txn act: inactive; HUVEC inhibit: inactive

What do the screens show for `CC(=O)C1=C(C)NC(SCC(=O)c2ccc(Cl)cc2)=C(C#N)C1c1ccco1` (centres undefined)?
Jurkat tox 60K: inactive; PTK2B oligo ant: inactive; H69AR inhibit: 29; MT1-MMP txn act: inactive; HUVEC inhibit: inactive

Results for CCOC(=O)C1CCCN(C(=O)c2sc3nc(-c4ccc(F)cc4)cn3c2C)C1 (centres undefined) ?
Jurkat tox 60K: inactive; PTK2B oligo ant: inactive; Lung fibro prol: inactive; H69AR inhibit: inactive; MT1-MMP txn act: inactive; HUVEC inhibit: inactive

Results for COc1ccc2[nH]c3c(NCc4ccco4)ncnc3c2c1 ?
Lung fibro prol: inactive; H69AR inhibit: inactive; MT1-MMP txn act: 2.1; HUVEC inhibit: inactive

Results for Cc1cccc(C(=O)Nc2ccc(O)cc2)c1 ?
Jurkat tox 60K: inactive; PTK2B oligo ant: inactive; Lung fibro prol: inactive; H69AR inhibit: inactive; MT1-MMP txn act: inactive; HUVEC inhibit: inactive

Results for N#CC1=C(C2CC2)CC(c2ccccc2)C(C#N)=C1N (centres undefined) ?
Jurkat tox 60K: inactive; PTK2B oligo ant: inactive; Lung fibro prol: inactive; H69AR inhibit: 39; MT1-MMP txn act: inactive; HUVEC inhibit: inactive

What do the screens show for `Cc1c(C(=O)Nc2ccncc2)sc2nc(-c3ccc(F)cc3)cn12`?
Jurkat tox 60K: inactive; Lung fibro prol: inactive; H69AR inhibit: 17; MT1-MMP txn act: inactive; HUVEC inhibit: 29

Results for COc1cccc(COc2cc3ccccc3nc2C)c1 ?
PTK2B oligo ant: inactive

How did Cc1cc(-c2n[nH]c(=S)o2)c(C)n1-c1ccccc1 do in these assays?
Lung fibro prol: inactive; H69AR inhibit: 38; MT1-MMP txn act: inactive; HUVEC inhibit: inactive

Results for O=C1CCCc2c1[nH]c1ccc(Cl)cc21 ?
PTK2B oligo ant: inactive; Lung fibro prol: inactive; H69AR inhibit: inactive; MT1-MMP txn act: inactive; HUVEC inhibit: 19

What do the screens show for `CCOC(=O)c1ccc2[nH]c3c(c2c1)CCCCC3=O`?
Jurkat tox 60K: inactive; PTK2B oligo ant: inactive; Lung fibro prol: inactive; H69AR inhibit: inactive; MT1-MMP txn act: inactive; HUVEC inhibit: inactive

What do the screens show for `C=C(C)n1c(=O)[nH]c2ccccc21`?
Jurkat tox 60K: inactive; PTK2B oligo ant: inactive; Lung fibro prol: inactive; H69AR inhibit: inactive; MT1-MMP txn act: inactive; HUVEC inhibit: inactive

How did COC(=O)CSC1=C(C#N)C(c2ccc3c(c2)OCO3)C2=C(CCCC2=O)N1 (centres undefined) do in these assays?
PTK2B oligo ant: inactive; Lung fibro prol: inactive; H69AR inhibit: inactive; MT1-MMP txn act: inactive; HUVEC inhibit: inactive

Results for CC(C)n1nc(C(=O)OCC(=O)c2c[nH]c3ccccc23)c2ccccc2c1=O ?
PTK2B oligo ant: -3.6; Lung fibro prol: inactive; H69AR inhibit: inactive; MT1-MMP txn act: inactive; HUVEC inhibit: inactive

What do the screens show for `CCOC(=O)c1[nH]c(C)c(C(=O)Nc2cc(Cl)ccc2C)c1C`?
Jurkat tox 60K: 88.3; PTK2B oligo ant: inactive; Lung fibro prol: inactive; H69AR inhibit: 24.5; MT1-MMP txn act: inactive; HUVEC inhibit: inactive

How did Nc1cc(N)cc(-c2nc3ccccc3[nH]2)c1 do in these assays?
Jurkat tox 60K: inactive; PTK2B oligo ant: inactive; Lung fibro prol: inactive; H69AR inhibit: inactive; MT1-MMP txn act: inactive; HUVEC inhibit: inactive

Results for CCN(CCNC(=O)Nc1ccc(Cl)cc1)c1ccccc1 ?
Jurkat tox 60K: inactive; PTK2B oligo ant: inactive; Lung fibro prol: inactive; H69AR inhibit: 7.2; MT1-MMP txn act: inactive; HUVEC inhibit: inactive

How did CCc1ccccc1NS(=O)(=O)c1ccc2[nH]cc(C(=O)NCc3ccco3)c(=O)c2c1 do in these assays?
Jurkat tox 60K: inactive; PTK2B oligo ant: inactive; Lung fibro prol: inactive; H69AR inhibit: inactive; MT1-MMP txn act: inactive; HUVEC inhibit: 28

How did CCOC(=O)C1=C(N)Oc2ccc3ccccc3c2C1c1cccnc1 (centres undefined) do in these assays?
PTK2B oligo ant: -3.15; Lung fibro prol: inactive; H69AR inhibit: inactive; MT1-MMP txn act: inactive; HUVEC inhibit: inactive

Results for CCOC(=O)CN(C(=O)CSc1nnc(-c2cccc(OC)c2)o1)c1ccc(F)cc1 ?
Jurkat tox 60K: inactive; PTK2B oligo ant: inactive; Lung fibro prol: inactive; H69AR inhibit: inactive; MT1-MMP txn act: inactive; HUVEC inhibit: inactive

How did CN(C)S(=O)(=O)c1cccc(C(=O)OCC(=O)Nc2sccc2C#N)c1 do in these assays?
PTK2B oligo ant: inactive

How did COc1cc(C(=O)N2CCN(C(=O)Cc3ccccc3)CC2)cc(OC)c1OC do in these assays?
Jurkat tox 60K: inactive; PTK2B oligo ant: inactive; Lung fibro prol: inactive; H69AR inhibit: inactive; MT1-MMP txn act: inactive; HUVEC inhibit: inactive

Results for CCOC(=O)N1CCN(C(=O)C2CCCN(Cc3nc(-c4ccc(Cl)cc4)oc3C)C2)CC1 (centres undefined) ?
Jurkat tox 60K: 48.9; Lung fibro prol: inactive; H69AR inhibit: inactive; MT1-MMP txn act: inactive; HUVEC inhibit: inactive

Results for CCOC(=O)c1[nH]c(C)c(C(=O)NCc2ccc(Cl)cc2)c1C ?
Jurkat tox 60K: inactive; PTK2B oligo ant: inactive; Lung fibro prol: inactive; H69AR inhibit: inactive; MT1-MMP txn act: inactive; HUVEC inhibit: inactive

Results for CSCSC1=C(C#N)C(c2ccc(Cl)cc2)C(C(C)=O)=C(C)N1 (centres undefined) ?
Jurkat tox 60K: inactive; MT1-MMP txn act: inactive

What do the screens show for `O=C(NCCc1ccccc1)c1c(O)c2cccc3c2n(c1=O)CC3`?
Jurkat tox 60K: inactive; PTK2B oligo ant: inactive; Lung fibro prol: inactive; H69AR inhibit: inactive; MT1-MMP txn act: inactive; HUVEC inhibit: inactive

What do the screens show for `COc1ccc(N=Nc2nc3cc(Br)c(Br)cc3n2C)c(OC)c1`?
PTK2B oligo ant: inactive

What do the screens show for `N#CC1=C(N)C(C#N)(C#N)C(c2ccncc2)C2CN(C(=O)OCc3ccccc3)CC=C12` (centres undefined)?
PTK2B oligo ant: inactive; Lung fibro prol: inactive; H69AR inhibit: 7.7; MT1-MMP txn act: inactive; HUVEC inhibit: inactive

What do the screens show for `O=c1[nH]c(CSc2nc3ccccc3o2)nc2c1cnn2-c1ccccc1`?
PTK2B oligo ant: inactive; Lung fibro prol: inactive; H69AR inhibit: 18; MT1-MMP txn act: inactive; HUVEC inhibit: inactive

How did CCC(C)(C)NC(=O)C(c1ccc(C)o1)N(Cc1cccs1)C(=O)Cn1nnc2ccccc21 (centres undefined) do in these assays?
Jurkat tox 60K: inactive; PTK2B oligo ant: inactive; Lung fibro prol: 43.3; H69AR inhibit: inactive; MT1-MMP txn act: inactive; HUVEC inhibit: inactive

Results for CSc1nc(N)nc(SCCS(=O)(=O)c2ccc(Cl)cc2)c1C#N ?
Jurkat tox 60K: inactive; PTK2B oligo ant: inactive; Lung fibro prol: inactive; H69AR inhibit: 2.5; MT1-MMP txn act: inactive; HUVEC inhibit: inactive
